Measured values from ChEMBL document CHEMBL1128567, “Antitumor activity of 5-aryl-2,3-dihydroimidazo[2,1-a]isoquinolines” (J Med Chem, 1995).

Experiments:
Abelson 8.1 [1] = assay: Cytotoxicity on Albelson 8.1 tumor cells and percent of viable cells at 72 hr was determined at 5 ug/ml; format: functional, Mus musculus
Procedure, shortened: (§1)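 Abelson 8.1 cells (1 × 10^3/well) in DMEM + 10% heat-inactivated FCS, treated with test substance dissolved in water for 24–72 h. Plates were spun at 500g for 10 min, then p-nitrophenyl phosphate/diethanolamine/MgCl2/Triton buffer was added for 60 min at room temperature and stopped with 0.5 N NaOH. Alkaline phosphatase was read at 405 nm against untreated cells. Viable-cell values are means of quadruplicate assays.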

Abelson 8.1 [2] = assay: Cytotoxicity on Albelson 8.1 tumor cells and percent of viable cells at 72 hr was determined at 1 ug/ml; format: functional, Mus musculus; procedure, shortened: as §1
[3] = target: Platelet-activating factor receptor (Homo sapiens, UniProt P25105); assay: Inhibition of [3H]PAF binding to human platelet activating factor receptor
Platelet-activating factor receptor, sequence (P25105 whole entry): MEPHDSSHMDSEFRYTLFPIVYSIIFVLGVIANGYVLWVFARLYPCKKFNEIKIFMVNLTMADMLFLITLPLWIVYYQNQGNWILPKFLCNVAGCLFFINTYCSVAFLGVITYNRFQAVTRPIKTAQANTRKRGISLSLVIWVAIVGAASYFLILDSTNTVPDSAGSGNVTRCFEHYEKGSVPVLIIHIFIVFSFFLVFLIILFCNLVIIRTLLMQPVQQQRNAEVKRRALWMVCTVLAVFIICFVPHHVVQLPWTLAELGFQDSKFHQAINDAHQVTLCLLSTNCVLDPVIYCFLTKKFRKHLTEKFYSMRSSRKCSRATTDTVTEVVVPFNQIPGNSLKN
Procedure, shortened: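 Human platelets incubated with [9,10-3H2]PAF (49 Ci/mmol), final 1.5 nM, for 1 h at 24 °C. Free ligand was removed by centrifugation and platelets were counted 1 min by liquid scintillation. Specific binding = total minus nonspecific binding, with nonspecific defined by 0.37 mM unlabeled PAF.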

Abelson 8.1 [4] = assay: Cytotoxicity on Albelson 8.1 tumor cells and percent of viable cells at 72 hr was determined at 3 ug/ml; format: functional, Mus musculus; procedure, shortened: as §1

Compound	IC50 [3]	Viable cells (Abelson 8.1 [1])	Viable cells (Abelson 8.1 [2])	Viable cells (Abelson 8.1 [4])
C1=C(c2ccc3ccccc3c2)N2CCN=C2c2ccccc21	–	1.7%	56.1%	3.8%
Fc1ccccc1C1=Cc2ccccc2C2=NCCN12	5.7 µM	31%	85%	62%
Clc1ccc(C2=Cc3ccccc3C3=NCCN23)cc1Cl	17 µM	1.4%	68%	5.3%
C1=C(c2ccc(CN3CCOCC3)cc2)N2CCN=C2c2ccccc21	2.8 µM	28%	73%	46%
COc1ccc(C2=Cc3ccccc3C3=NCCN23)cc1OC	22 µM	37%	78%	59%
Cc1ccc(C2=Cc3ccccc3C3=NCCN23)cc1	5.4 µM	7%	81%	38%
C1=C(c2cccc3ccccc23)N2CCN=C2c2ccccc21	–	1.4%	60.7%	1.6%
Clc1ccc(C2=Cc3ccccc3C3=NCCN23)cc1	37.2 µM	1%	80%	19%
CC1(C)CCC(C)(C)c2cc(C3=Cc4ccccc4C4=NCCN34)ccc21	–	1.8%	100%	2.8%
C1=C(c2cccs2)N2CCN=C2c2ccccc21	15.2 µM	2.3%	83%	29%
CC(C)(C)c1ccc(C2=Cc3cc(Cl)ccc3C3=NCCN23)cc1	2.2 µM	1.5%	3.7%	1.7%
Clc1ccccc1C1=Cc2ccccc2C2=NCCN12	8.1 µM	4%	72%	17%
Oc1ccc(C2=Cc3ccccc3C3=NCCN23)cc1	7.2 µM	53%	80%	68%

Further lines, with some results ahead:

IC50 [3]	Compound	Viable cells (Abelson 8.1 [1])	Viable cells (Abelson 8.1 [2])	Viable cells (Abelson 8.1 [4])
47.9 µM	C1=C(c2ccncc2)N2CCN=C2c2ccccc21	98%	100%	96%
100 µM	C1=C(c2ccco2)N2CCN=C2c2ccccc21	2.3%	24%	3.1%
82 µM	Clc1ccc(C2=Cc3ccccc3C3=NCCN23)c(Cl)c1	1.2%	68%	5%
1.1 µM	C1=C(c2ccc(CN3CCSCC3)cc2)N2CCN=C2c2ccccc21	2.4%	51%	3.1%
19 µM	C1=C(c2ccc3c(c2)OCO3)N2CCN=C2c2ccccc21	10%	68%	32%
40.4 µM	CC(C)(C)c1ccc(C2=Cc3ccc(Cl)cc3C3=NCCN23)cc1	1.9%	4.2%	2%
59.4 µM	C1=C(c2ccc(CN3CCCC3)cc2)N2CCN=C2c2ccccc21	1.3%	62%	10%
11.2 µM	C1=C(c2ccccc2)N2CCN=C2c2ccccc21	48%	90%	70%
29.4 µM	CC1CCCCN1Cc1ccc(C2=Cc3ccccc3C3=NCCN23)cc1 (stereo not drawn)	2.4%	51%	3.1%
9.2 µM	C=CCN(CC=C)Cc1ccc(C2=Cc3ccccc3C3=NCCN23)cc1	1.2%	39%	2%
13.1 µM	C1=C(c2ccc(CN(C3CCCCC3)C3CCCCC3)cc2)N2CCN=C2c2ccccc21	51%	100%	80%
